An excerpt weighted towards active compounds, which were near 3.7% of everything screened.
KCNK9 block = inhibitors of human KCNK9 two-pore domain potassium channel; Q9NPC2; AID 488922; 1.2% of 310,000 active; HEK293 KCNK9, FluxOR thallium flux fluorescence; stronger effect = lower value; B-score at 10 µM;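 active = ratio B-score over 3 SD below the library mean, with starting fluorescence within 5 SD of its mean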;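 also: negative B-score means less thallium flux so channel inhibition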
KCNQ1 inh = inhibitors of human KCNQ1 potassium channel. P51787. CHO-K1 KCNQ1, FluxOR thallium flux fluorescence; stronger effect = higher value. B-score at 10 µM. 1.3% of 310,000 active. AID 2642;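 active = compounds whose thallium flux B-score, printed positive for inhibition, exceeds three library SD while starting fluorescence stays within three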;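 also: channel opened by potassium depolarization with thallium stimulus after 20 min compound exposure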
hERG rescue = compounds protecting human hERG from proarrhythmic drug block; AID 1511; activation (rescue from dofetilide block), less the hit threshold, % at 10 µM; CHO-hERG, FluxOR thallium flux, dofetilide IC70 present; 0.51% of 310,000 active;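 active = activation above the mean of controls blocked by dofetilide plus 5 SD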;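 also: thallium influx through hERG after potassium depolarization seen as dye fluorescence rise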
KCNK3 block = human KCNK3 channel inhibition, primary screen. O14649. CHO-KCNK3 thallium flux, FluxOR fluorescence; stronger effect = lower value. B-score at 10 µM. 0.84% of 340,000 active;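 active = B-score under library mean minus 4 SD, starting fluorescence ratio at most library mean plus 5 SD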;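 also: more negative B-score means stronger inhibition of thallium flux through KCNK3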
Kir21 inh = blocks the mouse Kir2.1 inward-rectifier potassium channel | HEK293-Kir2.1, FluxOR thallium flux fluorescence; stronger effect = lower value | P35561 | 0.85% of 310,000 active | AID 1672 | B-score at 10 µM;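 active = fluorescence ratio B-score at or below minus 3 SD of library scores, with starting-brightness B-score within 2 SD, cut at about -4.2 in these data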;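 also: channel flux triggered by added potassium and thallium sulfate stimulus; B-score of peak minus minimum fluorescence over baseline after thallium stimulus; more negative B-score means stronger Kir2.1 block with less thallium influx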
Target sequence (P35561 whole entry, looked up): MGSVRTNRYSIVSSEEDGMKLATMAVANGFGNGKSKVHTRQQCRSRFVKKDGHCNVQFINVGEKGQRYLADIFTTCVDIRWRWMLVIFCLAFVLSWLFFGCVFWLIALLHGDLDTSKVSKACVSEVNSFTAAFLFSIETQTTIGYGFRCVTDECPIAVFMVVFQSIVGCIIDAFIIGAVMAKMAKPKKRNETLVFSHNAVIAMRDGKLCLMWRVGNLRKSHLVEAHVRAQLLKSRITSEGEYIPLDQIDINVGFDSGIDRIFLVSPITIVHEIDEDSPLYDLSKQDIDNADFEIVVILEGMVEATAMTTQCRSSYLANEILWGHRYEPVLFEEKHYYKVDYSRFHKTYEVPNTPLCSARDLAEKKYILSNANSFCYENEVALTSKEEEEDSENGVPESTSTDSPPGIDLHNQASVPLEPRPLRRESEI
KCNQ1 act = human KCNQ1 channel potentiation or activation; P51787; CHO-K1 KCNQ1, thallium flux FluxOR fluorescence; stronger effect = higher value; B-score at 10 µM; 0.35% of 310,000 active; AID 2648;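 active = fluorescence ratio B-score, a plate-corrected score, at least three library SD, with initial intensity B-score within 5 SD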
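Schedule – 37 °C overnight plating, 90-min dark dye load, 20-min compound pretreatment · System – stable KCNQ1 CHO-K1 line · Probe or stimulus – thallium- and potassium-containing depolarizing buffer · Measured by – kinetic FluxOR fluorescence, 10 s baseline plus 110 s post-stimulus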
* marks the source's active call; other numbers are inactive results; i = inactive; / = no result given.

SMILES	KCNK9 block	KCNQ1 inh	hERG rescue	KCNK3 block	Kir21 inh	KCNQ1 act
O=C(Nc1ccc(C(=O)N2CCCCC2)cc1)C1CCCCC1	i	i	9.1*	i	1.6	i
CC(NC(=O)c1cccs1)C(S)c1ccccc1 (centres undefined)	-6.6*	i	-6	i	-0.77	i
COc1cccc(NC(=O)c2cncs2)c1	i	i	5.0*	i	1.8	14*
CC(=O)Nn1cnc2c(c1=O)C1(CCCC1)Cc1ccccc1-2	/	/	/	i	/	/
COc1cccc(C(=O)N2CCN(C(=O)C3CC3)CC2)c1	i	i	-11	i	0.12	i
CCOc1ccc(NC(=S)NNC(=O)c2ccc(Br)cc2)cc1	i	6*	-9	i	0.05	i
O=S(=O)(Nc1cccc(CCc2ccccn2)c1)c1ccc(Cl)cc1	i	i	-12	i	-9.2*	i
N/C(=N\O)c1ccc(NC(=O)c2cccs2)cc1	i	i	46*	i	0.13	i
CC1CN(C(=O)COC(=O)c2ccc3ncsc3c2)CC(C)O1 (centres undefined)	/	/	/	i	/	/
CCN(CC)c1ccc(CNc2nc3ccccc3n2CCN2CCCCC2)cc1	i	7*	-18	i	-1.4	i
COc1cccc(N2CCN(S(=O)(=O)c3cc4c(cc3Cl)NC(=O)CO4)CC2)c1	i	i	-2	i	0.64	i
O=S(=O)(Nc1ccc(S(=O)(=O)N2CCOCC2)cc1)c1ccc(Br)cc1	i	i	-4	i	-0.72	i
C=CCOC(=O)/C(=C\c1cccc2ccccc12)NC(=O)c1ccccc1	i	i	-6	i	1.1	i
CCCCS(=O)(=O)/C=C\C=C/S(=O)(=O)CCCC	i	i	-12	i	-1.7	14*
Cc1ccc(N2CC(C(=O)OCC(=O)c3ccc[nH]3)CC2=O)cc1 (centres undefined)	i	i	-18	i	-0.26	i
COc1ccc(N=C2O/C(=C/c3sc(=S)n(CC4CCCO4)c3O)N=C2C#N)cc1 (centres undefined)	i	10*	-17	i	-0.39	i
COc1ccc(C(=O)NC(=S)N(Cc2ccccc2)Cc2ccccc2)cc1	i	i	33*	i	0.17	85*
Cc1ccc(NCCC(=O)c2cccc([N+](=O)[O-])c2)c(C)c1	i	i	-11	i	0.15	i
CCCSc1nc(N)nc(-c2cccs2)c1C#N	-6.9*	i	-11	i	-0.28	i
Cc1ccc(NC(=Nc2ccc(Br)cc2)N2CCOCC2)cc1C	i	6*	-10	i	-3.8	i
CCN(CC(=O)NCc1ccc(F)cc1)C(=O)c1ccc2c(c1)OCO2	/	/	/	i	/	/
COc1ccccc1NC(=O)c1nc(S(=O)(=O)Cc2ccccc2)ncc1Cl	i	i	-8	i	0.09	i
O=C(NC(=S)Nc1cccc(Cl)c1N1CCCCC1)c1cccs1	i	i	7.2*	i	-2.3	24*
O=c1c2cc(Br)ccc2nc(-c2ccc([N+](=O)[O-])cc2)n1O	i	i	16*	i	0.35	26*
CCCCc1n[nH]c(=S)n1Cc1ccc(Cl)cc1	-10*	i	-4	i	-0.89	i
SMILES	KCNK9 block	KCNQ1 inh	hERG rescue	KCNK3 block	Kir21 inh	KCNQ1 act
CCOc1ccc(NC(=O)CN2C(=O)NC(CCSC)C2=O)cc1 (centres undefined)	i	i	-19	i	0.49	i
Cc1ccccc1CN(C)CC(=O)Nc1ccccc1Oc1ccccc1	-7.5*	i	-14	i	0.25	i
Cc1cc(-n2c(C)cc(C(=O)CSc3ncnc4ccccc34)c2C)no1	i	6*	-19	i	0.84	i
O=C(NCCc1ccc(Cl)cc1)C1CCC(CNc2nc(=S)[nH]c3ccccc23)CC1 (centres undefined)	i	i	-13	i	-0.98	i
Cc1ccc(OCc2cc(C(=O)NCc3ccc(OC(F)(F)F)cc3)no2)cn1	i	i	-2	i	-0.53	i
O=C(CN1CCOCC1)Nc1ccccc1Sc1ccc(Cl)cc1	i	i	-12	i	-5.2*	i
O=C(Cc1ccccc1)NC1CCN(S(=O)(=O)c2ccc(C(=O)O)cc2)CC1	i	i	6.1*	i	0.12	i
O=C(CN1CCCC1c1ccc2c(c1)OCCO2)NC(=O)Nc1ccccc1 (centres undefined)	/	/	/	i	/	/
Cc1ccc(C)c2[nH]c(=O)c(CN(Cc3ccco3)S(=O)(=O)c3ccc4c(c3)OCCO4)cc12	i	6*	-15	i	-0.25	i
O=C(Nc1cccc(-c2nnc(-c3ccco3)o2)c1)c1ccccc1	-6.9*	i	-15	i	-1.2	i
COc1ccccc1CN1CCC(n2nccc2NC(=O)CCOc2ccccc2)CC1	i	i	-12	i	-0.73	i
S=C(NCCc1ccccc1)NC1CCCCCC1	i	i	-14	i	0.69	i
CCC(C)n1cnc2c(c1=O)c1nc3ccccc3nc1n2Cc1ccc2c(c1)OCO2 (centres undefined)	-7.2*	7*	-9	/	-0.46	i
Cc1oc(-c2ccccc2)cc1C(=O)Nc1ccc(N(C)C)cc1	i	i	-8	i	0.48	i
Clc1ccc(-c2c[n+](Cc3ccc(Cl)cc3Cl)c3n2CCCCC3)cc1	i	7*	-20	i	-0.58	i
Cc1ccc(NC(=O)CN2CCCN(S(=O)(=O)c3ccc(Br)s3)CC2)cc1	i	i	-11	i	0.85	i
O=c1cc(-c2ccccc2Cl)oc2c([N+](=O)[O-])c(O)cc(O)c12	i	8*	-8	i	-0.45	i
CCN(CC)C(=O)CSc1nc2cc(S(=O)(=O)N3CCOCC3)ccc2n1CC	i	i	-8	i	0.9	i
Cc1cccc(CN(CC(=O)N/N=C/c2ccco2)S(=O)(=O)c2ccc(Cl)cc2)c1	i	9*	-12	i	2	i
CCc1ccc(OCC(=O)Nc2ccc3c(c2)OCCO3)cc1	i	i	-3	i	-4.7*	i
COc1ccc(NC(=O)c2ccc3c(SCC(=O)O)c4c(nc3c2)CCCC4)c(OC)c1	i	i	-8	i	0.98	i
COc1ccc(CCN(C)C(=O)CN2C(=O)NC3(CCCc4ccccc43)C2=O)cc1OC (centres undefined)	i	i	-7	i	1.6	i
C=CCNC(=O)c1ccccc1NC(=O)C1CC(=O)N(C(C)C)C1 (centres undefined)	i	i	-1	i	-0.47	i

Assay outcomes from PubChem BioAssay.
